From ChEMBL document CHEMBL1142319, “New antitumor imidazo[2,1-b]thiazole guanylhydrazones and analogues” (2008) come the findings set out here.

What all share (assay type): functional
What all share (settings): for TGI: read-out: pTGI (converted)

The subject of assay [1] is Cancer cell lines. Briefly: Inhibition of human colon cancer cells. In outline: (§1)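 NCI 60-cell-line panel, with results grouped by tissue subpanel. Compounds dissolved in DMSO and tested at five 10-fold dilutions, top concentration 10^-4 M. Values given as -log molar concentration for 50% growth inhibition (pGI50), total growth inhibition (pTGI) and 50% cell kill (pLC50), with subpanel means calculated.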

Assay [2] relates to Leukemia cell. Briefly: Inhibition of human leukemia cells. In outline:
as §1

The test system of assay [3] is Cancer cell lines. Briefly: Inhibition of human non-small cell lung cancer cells. Summed up: as §1
Assay [4] relates to Cancer cell lines. The assay is described as follows: Inhibition of human CNS cancer cells. In outline:
as §1

Assay [5] deals with Melanoma cell. The assay is described as follows: Inhibition of human melanoma cells. Summed up:
as §1

Assay [6] has as its system Cancer cell lines. Briefly: Inhibition of human ovarian cancer cells. Summed up: as §1
The test system of assay [7] is Cancer cell lines. The assay is described as follows: Inhibition of human renal cancer cells. In outline: as §1
Assay [8] deals with Cancer cell lines. The assay is described as follows: Inhibition of human prostate cancer cells. In outline:
as §1

For assay [9], the system named is Cancer cell lines. Briefly: Inhibition of human breast cancer cells. In outline:
as §1

Take `N=C(N)N/N=C/c1c(-c2ccsc2)nc2n1CCS2`: the GI50 – broadly, the concentration that inhibits growth by half – was 22.9 µM in [1]; 19.1 µM in [2]; 28.8 µM in assay [3]; 25.1 µM in assay [4]; 21.9 µM in [5]; 14.5 µM in assay [6]. Further, the GI50 is 28.2 µM in [7], 17.4 µM in assay [8] and 32.4 µM in assay [9].

Consider `Cc1cn2c(/C=N/NC(=N)N)c(-c3cccs3)nc2s1`, for which the GI50 in assay [1] was 2.57 µM; in assay [2] it was 1.82 µM; in assay [3], 7.76 µM; in assay [4], 4.27 µM; in assay [5] it was 2.24 µM; in assay [6], 6.46 µM. Besides, the figures for the GI50 in assay [7], in assay [8] and in [9] were 4.27 µM, 3.02 µM and 5.75 µM, respectively. Besides, the TGI in assay [1] is 8.13 µM; in assay [2], 4.07 µM; in assay [3], 25.1 µM; in assay [4], 11.7 µM; in assay [5], 5.89 µM; in assay [6] it was 17.4 µM. Besides, the results for the TGI in assay [7], in assay [8] and in assay [9] were 14.1 µM, 12.3 µM and 18.6 µM, respectively.

In the case of `Cc1cc(-c2nc3sc(C)cn3c2/C=N/NC(=N)N)c(C)s1`, the GI50 is 3.72 µM in [1]; 47.9 µM in assay [2]; 9.77 µM in [3]; 8.32 µM in assay [4]; 7.41 µM in [5]; 12 µM in assay [6]. Besides, the GI50 in assay [7] is 14.1 µM; in assay [8] it was 4.79 µM; in assay [9], 4.47 µM. The TGI in [1] was 11.7 µM; in [3] it was 25.1 µM; in [4], 18.2 µM; in assay [5], 15.1 µM; in [6] it was 33.1 µM; in [7], 32.4 µM. Moreover, the TGI in assay [8] is 19.1 µM; in [9], 13.5 µM.

On to `Cc1cn2c(/C=N/NC(=N)N)c(-c3ccsc3)nc2s1`, for which the GI50 was 5.37 µM in [1]; 7.76 µM in [2]; 13.8 µM in assay [3]; 6.92 µM in assay [4]; 8.13 µM in [5]; 11 µM in assay [6]. The GI50 in assay [7] was 10.2 µM; in assay [8], 7.59 µM; in assay [9], 7.76 µM. Also, the TGI in [1] was 20.4 µM; in assay [2], 46.8 µM; in assay [3], 41.7 µM; in [4], 19.5 µM; in assay [5] it was 19.5 µM; in assay [6] it was 27.5 µM. Moreover, the results for the TGI in [7], in assay [8] and in [9] were 28.2 µM, 20 µM and 22.4 µM, respectively.

With `COc1cc([N+](=O)[O-])c(OC)cc1-c1nc2sc(Cl)cn2c1/C=N\Nc1ccccn1`, the GI50 was 44.7 µM in [1]; 9.12 µM in [2]; 25.7 µM in assay [3]; 15.5 µM in assay [4]; 33.1 µM in assay [5]; 20 µM in assay [6]. Further, the GI50 was 13.5 µM in assay [7], 16.2 µM in assay [8] and 17.4 µM in [9]. The TGI is 35.5 µM in assay [2]; 30.2 µM in assay [4]; 46.8 µM in assay [5]; 33.1 µM in [6]; 30.9 µM in [7]; 41.7 µM in assay [9].

On to `N=C(N)N/N=C/c1c(-c2ccsc2)nc2sccn12`, for which the GI50 in [1] was 14.1 µM; in assay [2], 6.92 µM; in assay [3], 15.1 µM; in assay [4] it was 15.1 µM; in assay [5], 17 µM; in assay [6] it was 15.5 µM. The results for the GI50 in [7], in assay [8] and in assay [9] were 14.8 µM, 14.8 µM and 17.4 µM, respectively. For the same molecule, the TGI was 29.5 µM in [1]; 24 µM in assay [2]; 30.2 µM in assay [3]; 28.8 µM in [4]; 31.6 µM in assay [5]; 31.6 µM in [6]. Further, the values for the TGI in assay [7], in assay [8] and in assay [9] were 29.5 µM, 28.8 µM and 31.6 µM, respectively.

For `N=C(N)N/N=C/c1c(-c2cccs2)nc2n1CCS2`, the GI50 in assay [1] was 17.4 µM; in assay [2], 18.6 µM; in assay [3], 28.8 µM; in assay [4] it was 19.1 µM; in assay [5] it was 21.4 µM; in [6] it was 39.8 µM. In addition, the values for the GI50 in [7], in assay [8] and in [9] were 22.9 µM, 19.5 µM and 17.4 µM, respectively. The TGI was 38.9 µM in assay [1]; 38.9 µM in [2]; 39.8 µM in assay [4]; 38 µM in assay [5]; 36.3 µM in assay [8]; 40.7 µM in [9].

Consider `N=C(N)N/N=C/c1c(-c2cccs2)nc2sccn12`, for which the GI50 was 9.77 µM in [1]; 6.76 µM in assay [2]; 12.9 µM in [3]; 12 µM in [4]; 15.1 µM in [5]; 10.2 µM in assay [6]. Also, the values for the GI50 in assay [7], in assay [8] and in [9] were 8.32 µM, 12.3 µM and 14.8 µM, respectively. In addition, the TGI is 24 µM in [1]; 38 µM in assay [2]; 29.5 µM in assay [3]; 25.7 µM in assay [4]; 28.8 µM in [5]; 26.9 µM in [6]. Also, the values for the TGI in [7], in [8] and in assay [9] were 21.9 µM, 24.5 µM and 28.2 µM, respectively.

Consider `Cc1cn2c(/C=N/Nc3ccccn3)c(-c3ccc(Cl)c([N+](=O)[O-])c3)nc2s1`, for which the GI50 is 26.3 µM in [1]; 16.6 µM in assay [2]; 11.5 µM in assay [3]; 7.76 µM in assay [4]; 18.2 µM in [5]; 9.12 µM in [6]. The GI50 in assay [7] is 15.5 µM; in assay [8] it was 11.7 µM; in assay [9], 13.8 µM. For the same molecule, the TGI is 42.7 µM in assay [1]; 33.9 µM in assay [2]; 30.9 µM in assay [3]; 19.5 µM in [4]; 38 µM in [5]; 25.7 µM in [6]. Besides, the figures for the TGI in [7], in [8] and in [9] were 39.8 µM, 38.9 µM and 38.9 µM, respectively.

In the case of `N=C(N)N/N=C/c1c(-c2cc(Cl)sc2Cl)nc2n1CCS2`, the GI50 was 1.82 µM in assay [1]; 10.2 µM in [2]; 11.2 µM in assay [3]; 8.71 µM in assay [4]; 10 µM in [5]; 10.5 µM in assay [6]. Moreover, the GI50 is 10 µM in assay [7], 8.13 µM in assay [8] and 12.3 µM in [9]. Also, the TGI is 16.2 µM in assay [1]; 24.5 µM in assay [2]; 22.4 µM in [3]; 17.4 µM in assay [4]; 20.4 µM in [5]; 22.9 µM in assay [6]. Further, the TGI in assay [7] is 20 µM; in [8], 15.1 µM; in [9], 22.9 µM.

With `COc1cc(OC)cc(-c2nc3sccn3c2/C=N/NC(=N)N)c1`, the GI50 in assay [1] is 6.03 µM; in [2] it was 10.2 µM; in [3] it was 9.33 µM; in assay [4], 8.13 µM; in assay [5] it was 8.51 µM; in [6] it was 7.94 µM. For the same molecule, the GI50 in assay [7] was 8.51 µM; in assay [8], 9.33 µM; in assay [9], 10 µM. The TGI was 14.8 µM in assay [1]; 19.1 µM in assay [2]; 20.4 µM in [3]; 17.4 µM in assay [4]; 17.8 µM in [5]; 17 µM in [6]. For the same molecule, the values for the TGI in assay [7], in assay [8] and in assay [9] were 17.8 µM, 16.2 µM and 20.4 µM, respectively.

Regarding `N=C(N)N/N=C/c1c(-c2cc(Cl)sc2Cl)nc2sccn12`, the GI50 is 0.977 µM in [1]; 1 µM in [2]; 2.69 µM in assay [3]; 1.12 µM in [4]; 2.82 µM in assay [5]; 1.1 µM in [6]. The GI50 in assay [7] is 1.62 µM; in [8], 1.55 µM; in assay [9] it was 1.66 µM. For the same molecule, the TGI in assay [1] was 2.34 µM; in [2], 2.14 µM; in assay [3] it was 10.7 µM; in [4], 2.82 µM; in assay [5] it was 7.24 µM; in assay [6], 3.55 µM. The TGI is 5.75 µM in assay [7], 6.17 µM in [8] and 4.27 µM in assay [9].

Turning to `N=C(N)N/N=C/c1c(-c2ccc(Cl)c([N+](=O)[O-])c2)nc2sc3ccccc3n12`, the 50% growth inhibitory concentration (GI50) was 0.339 µM in assay [1]; 0.138 µM in assay [2]; 0.676 µM in assay [3]; 0.447 µM in [4]; 0.708 µM in [5]; 1.1 µM in assay [6]. The figures for the GI50 in assay [7], in assay [8] and in assay [9] were 0.832 µM, 2.29 µM and 0.741 µM, respectively. For the same molecule, the TGI in assay [1] was 3.63 µM; in assay [3] it was 3.8 µM; in assay [4] it was 3.02 µM; in [5], 2.75 µM; in [6], 1.95 µM; in assay [7], 3.89 µM. The TGI in assay [8] is 14.8 µM; in assay [9], 9.55 µM.

With `Cc1cc(-c2nc3n(c2/C=N/NC(=N)N)CCS3)c(C)s1`, the GI50 in assay [1] was 13.8 µM; in assay [2] it was 20.9 µM; in assay [3], 17 µM; in assay [4] it was 18.6 µM; in [5] it was 15.5 µM; in assay [6], 24 µM. Moreover, the 50% growth inhibitory concentration (GI50) in assay [7] is 17.4 µM; in [8] it was 15.5 µM; in assay [9], 24 µM. Moreover, the TGI was 29.5 µM in [1]; 35.5 µM in [3]; 34.7 µM in [4]; 29.5 µM in assay [5]; 47.9 µM in assay [6]; 38 µM in assay [7]. For the same molecule, the TGI is 30.9 µM in assay [8] and 41.7 µM in assay [9].
